Columns and labels:
Rattus norvegicus [1] = assay: Antiinflammatory activity in rat assessed as inhibition of carrageenan-induced paw edema at 25 mg/kg, po preincubated for 1 hr followed by carrageenan challenge relative to control; type: functional
Outline: (§1)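 Winter carrageenan edema screen in rats. Compound was given orally as a suspension in 0.5% CMC at 100 and/or 25 mg/kg. One hour later, 1% carrageenan solution was injected into the hind paw.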

Rattus norvegicus [2] = assay: Antiinflammatory activity in rat assessed as inhibition of carrageenan-induced paw edema at 2.5 mg/kg, po preincubated for 1 hr followed by carrageenan challenge relative to control; type: functional
Outline: (§2)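 Winter carrageenan paw edema in rats. Oral dosing as a suspension in 0.5% CMC was followed 1 h later by 1% carrageenan injected into the hind paw. Several doses were tested, and ED50 was read from the dose-response curve.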

Rattus norvegicus [3] = assay: Antiinflammatory activity in po dosed rat assessed as inhibition of carrageenan-induced paw edema preincubated for 1 hr followed by carrageenan challenge relative to control; type: functional; outline: as §2
Rattus norvegicus [4] = assay: Ulcerogenic activity in po dosed rat assessed as induction of lesions in gastric mucosa measured after 24 hrs; type: toxicity, organism-based; settings: in vivo
Outline: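 Compounds were suspended in 0.2% carboxymethylcellulose and given orally to seven male rats per dose, at five or more doses; controls got vehicle alone. Rats were killed 24 h later, and gastric lesions (hemorrhage, erosion, ulcer) were counted blind. MUD, the dose giving two lesions, was calculated graphically.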

Mus musculus = assay: Analgesic activity in po dosed mouse assessed as inhibition of acetic acid-induced writhing; type: functional
Outline: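 Acetic acid writhing test after Koster, using 10 male mice per dose.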

Rattus norvegicus [5] = assay: Antiarthritic activity in po dosed rat assessed as reduction of adjuvant-induced foot volume administered as qd for 14 days starting on day 14 after adjuvant inoculation measured on day 28; type: functional
Outline: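 Rats with established adjuvant arthritis (Newbould method) were dosed orally once daily for 14 days, starting on day 14 after adjuvant inoculation. Foot swelling was measured as volume. ED50 was estimated from the dose-response curve.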

Rattus norvegicus [6] = assay: Antiinflammatory activity in rat assessed as inhibition of carrageenan-induced paw edema at 10 mg/kg, po preincubated for 1 hr followed by carrageenan challenge relative to control; type: functional; outline: as §2
Rattus norvegicus [7] = assay: Antiinflammatory activity in rat assessed as inhibition of carrageenan-induced paw edema at 100 mg/kg, po preincubated for 1 hr followed by carrageenan challenge relative to control; type: functional; outline: as §1
Rattus norvegicus [8] = assay: Antiinflammatory activity in rat assessed as inhibition of carrageenan-induced paw edema at 3 mg/kg, po preincubated for 1 hr followed by carrageenan challenge relative to control; type: functional; outline: as §2
Rattus norvegicus [9] = assay: Antiinflammatory activity in rat assessed as inhibition of carrageenan-induced paw edema at 50 mg/kg, po preincubated for 1 hr followed by carrageenan challenge relative to control; type: functional; outline: as §2

## O=C(O)C1CCc2c(cnn2-c2ccncc2)C1 (centres undefined)
Rattus norvegicus [1]
  inhibition in vivo at 25 mg/kg: 13.4%

## O=C(O)C1CCc2c(cnn2-c2ccccc2)C1 (centres undefined)
Rattus norvegicus [2]
  inhibition in vivo at 2.5 mg/kg: 40.6%
Rattus norvegicus [3]
  ED50: 3.5 mg/kg
Rattus norvegicus [4]
  MUD: 20 mg/kg
Mus musculus
  ED50: 4.7 mg/kg
Rattus norvegicus [5]
  ED50: 1.5 mg/kg
Rattus norvegicus [6]
  inhibition in vivo at 10 mg/kg: 72.6%

## O=C(O)C1CCc2c(cnn2-c2ccc(Cl)cc2)C1 (centres undefined)
Rattus norvegicus [3]
  ED50: 17 mg/kg
Rattus norvegicus [4]
  MUD: 70 mg/kg
Rattus norvegicus [1]
  inhibition in vivo at 25 mg/kg: 39.4%
Mus musculus
  ED50: 7 mg/kg
Rattus norvegicus [5]
  ED50: 6.4 mg/kg
Rattus norvegicus [6]
  inhibition in vivo at 10 mg/kg: 39.4%

## O=C(O)C1CCc2c(cnn2-c2cccc(F)c2)C1 (centres undefined)
Rattus norvegicus [1]
  inhibition in vivo at 25 mg/kg: 38.2%

## Cc1ccc(-n2ncc3c2CCC(C(=O)O)C3)cc1 (centres undefined)
Rattus norvegicus [1]
  inhibition in vivo at 25 mg/kg: 38.7%

## Cc1ccccc1-n1ncc2c1CCC(C(=O)O)C2 (centres undefined)
Rattus norvegicus [1]
  inhibition in vivo at 25 mg/kg: 0%

## COc1ccc(-n2ncc3c2CCC(C(=O)O)C3)cc1 (centres undefined)
Rattus norvegicus [1]
  inhibition in vivo at 25 mg/kg: 9.8%

## O=C(O)C1CCc2c(cnn2-c2ccc(O)cc2)C1 (centres undefined)
Rattus norvegicus [7]
  inhibition in vivo at 100 mg/kg: 14.7%

## O=C(O)C1CCc2c(cnn2-c2cccc(C(F)(F)F)c2)C1 (centres undefined)
Rattus norvegicus [1]
  inhibition in vivo at 25 mg/kg: 35.6%

## O=C(O)C1CCc2c(cnn2-c2ccccn2)C1 (centres undefined)
Rattus norvegicus [1]
  inhibition in vivo at 25 mg/kg: 57.9%

## O=C(O)C1CCc2c(cnn2-c2cccc3ccccc23)C1 (centres undefined)
Rattus norvegicus [1]
  inhibition in vivo at 25 mg/kg: 13.1%

## O=C(O)C1CCc2c(cnn2Cc2ccccc2)C1 (centres undefined)
Rattus norvegicus [1]
  inhibition in vivo at 25 mg/kg: 15.9%

## O=C(O)C1CCc2nn(-c3ccccc3)cc2C1 (centres undefined)
Rattus norvegicus [7]
  inhibition in vivo at 100 mg/kg: 36.4%

## O=C(O)C1CCc2nn(-c3ccc(Cl)cc3)cc2C1 (centres undefined)
Rattus norvegicus [7]
  inhibition in vivo at 100 mg/kg: 17.9%

## Cc1ccc(-n2cc3c(n2)CCC(C(=O)O)C3)cc1 (centres undefined)
Rattus norvegicus [7]
  inhibition in vivo at 100 mg/kg: 10.8%

## Cc1ccccc1-n1cc2c(n1)CCC(C(=O)O)C2 (centres undefined)
Rattus norvegicus [7]
  inhibition in vivo at 100 mg/kg: 38%

## COc1ccc(-n2cc3c(n2)CCC(C(=O)O)C3)cc1 (centres undefined)
Rattus norvegicus [7]
  inhibition in vivo at 100 mg/kg: 6%

## O=C(O)C1CCc2nn(-c3cccc(C(F)(F)F)c3)cc2C1 (centres undefined)
Rattus norvegicus [7]
  inhibition in vivo at 100 mg/kg: 14.8%

## O=C(O)C1CCc2nn(-c3ccccn3)cc2C1 (centres undefined)
Rattus norvegicus [7]
  inhibition in vivo at 100 mg/kg: 11.5%

## O=C(O)C1CCc2nn(-c3cccc4ccccc34)cc2C1 (centres undefined)
Rattus norvegicus [1]
  inhibition in vivo at 25 mg/kg: 0%

## O=C(O)C1CCc2nn(Cc3ccccc3)cc2C1 (centres undefined)
Rattus norvegicus [7]
  inhibition in vivo at 100 mg/kg: 3.7%

## O=C(O)c1nn(-c2ccccc2)c2c1CC(C(=O)O)CC2 (centres undefined)
Rattus norvegicus [7]
  inhibition in vivo at 100 mg/kg: 0%

## O=C(O)c1nn(-c2ccc(Cl)cc2)c2c1CC(C(=O)O)CC2 (centres undefined)
Rattus norvegicus [7]
  inhibition in vivo at 100 mg/kg: 0%

## Cc1ccc(-n2nc(C(=O)O)c3c2CCC(C(=O)O)C3)cc1 (centres undefined)
Rattus norvegicus [7]
  inhibition in vivo at 100 mg/kg: 0%

## O=C(O)c1nn(-c2cccc(C(F)(F)F)c2)c2c1CC(C(=O)O)CC2 (centres undefined)
Rattus norvegicus [7]
  inhibition in vivo at 100 mg/kg: 0%

## O=C(O)c1ccccc1Nc1cccc(C(F)(F)F)c1 [FLUFENAMIC ACID]
Rattus norvegicus [3]
  ED50: 20 mg/kg
Rattus norvegicus [4]
  MUD: 50 mg/kg
Mus musculus
  ED50: 160 mg/kg
Rattus norvegicus [5]
  ED50: 5.1 mg/kg

## COc1ccc2c(c1)c(CC(=O)O)c(C)n2C(=O)c1ccc(Cl)cc1 [INDOMETHACIN]
Rattus norvegicus [3]
  ED50: 3.8 mg/kg
Rattus norvegicus [4]
  MUD: 5.6 mg/kg
Mus musculus
  ED50: 6.3 mg/kg
Rattus norvegicus [5]
  ED50: 0.3 mg/kg
Rattus norvegicus [8]
  inhibition in vivo at 3 mg/kg: 35.5%

## CCCCC1C(=O)N(c2ccccc2)N(c2ccccc2)C1=O [PHENYLBUTAZONE]
Rattus norvegicus [3]
  ED50: 78 mg/kg
Rattus norvegicus [9]
  inhibition in vivo at 50 mg/kg: 43.4%
Rattus norvegicus [4]
  MUD: 90 mg/kg
Mus musculus
  ED50: 810 mg/kg
Rattus norvegicus [5]
  ED50: 12 mg/kg

From ChEMBL document CHEMBL3228037, “Syntheses and antiinflammatory actions of 4,5,6,7-tetrahydroindazole-5-carboxylic acids” (J Med Chem, 1979)
